Assay results collected from several papers.
Lines come from different studies, so protocols differ. pIC50: −log10 of the molar value.
Effect on: cell growth or viability

The pIC50 of `CCn1c2ccccc2c2cc(/C=C/C(=O)c3cc4cccc(OC)c4oc3=O)ccc21` is reported as 3.94 (NRK-52E; MTT; 24 h).
`COc1cc2nccc(Oc3ccc(NC(=O)C4(C(=O)Nc5ccc(F)cc5)CC4)cc3)c2cc1OC` has a pIC50 of 5.24 (Rh18; 72 h).
The pIC50 of `CCn1c2ccccc2c2cc(C3CC(c4cc5ccccc5oc4=O)=NN3C(N)=O)ccc21` (stereo not drawn) is reported as 4.55 (NRK-52E; MTT; 24 h).
`CC1=C(O)C(=O)C=C2C1=CC=C1[C@@]2(C)CC[C@@]2(C)[C@@H]3C[C@](C)(C(=O)OCCCOc4ccccc4)CC[C@]3(C)CC[C@]12C` has a pIC50 of 5.88 (Bel-7402; MTT; 48 h).
`CCn1c2ccccc2c2cc(C3CC(c4cc5ccccc5oc4=O)=NN3c3cccc(Cl)c3)ccc21` (stereo not drawn) gave a pIC50 of 4.39 (NRK-52E; MTT; 24 h).
`O=C(O)C(c1c[nH]c2ccccc12)c1c[nH]c2ccccc12` has a pIC50 of < 4.70 (KG-1; 48 h).
The pIC50 of `CC1=C(O)C(=O)C=C2C1=CC=C1[C@@]2(C)CC[C@@]2(C)[C@@H]3C[C@](C)(C(=O)OCCCN4C(=O)C5C=CC=CC5C4=O)CC[C@]3(C)CC[C@]12C` (stereo partly drawn) is reported as 6.08 (Bel-7402; MTT; 48 h).
The pIC50 of `Oc1ccc(C(c2c[nH]c3ccccc23)c2c[nH]c3ccccc23)cc1` is reported as < 4.70 (KG-1; 48 h).
`CC(C)C[C@H](NC(=O)[C@H](Cc1ccccc1)NC(=O)c1cnccn1)B(O)O` gave a pIC50 of 8.32 (KG-1; ATP luminescence).
`CCn1c2ccccc2c2cc(/C=C/C(=O)c3cc4ccccc4oc3=O)ccc21` gave a pIC50 of 4.02 (NRK-52E; MTT; 24 h).
`Cc1ccc2c(c1)c(C(c1ccc(/C=C/C(=O)O)s1)c1cn(C(C)C)c3ccc(C)cc13)cn2C(C)C` has a pIC50 of < 5.30 (KG-1; 48 h).
With `COC(=O)N[C@@H](C)CNc1nccc(-c2cn(C(C)C)nc2-c2cc(Cl)cc(NS(C)(=O)=O)c2F)n1` the pIC50 was 8.41 (Malme-3M).
For `CC1=C(O)C(=O)C=C2C1=CC=C1[C@@]2(C)CC[C@@]2(C)[C@@H]3C[C@](C)(C(=O)OCCCBr)CC[C@]3(C)CC[C@]12C`, the pIC50 was 6.14 (Bel-7402; MTT; 48 h).
With `CC(=O)O[C@H]1C(=O)[C@@]2(C)[C@H]([C@H](OC(=O)c3ccccc3)[C@]3(O)C[C@H](OC(=O)[C@H](O)[C@@H](NC(=O)c4ccccc4)c4ccccc4)C(C)=C1C3(C)C)[C@]1(OC(C)=O)CO[C@@H]1C[C@@H]2O` the IC50 was 2 µg/mL (CT26).
The pIC50 of `Cc1ccc2[nH]cc(C(c3ccc(/C=C/C(=O)O)s3)c3c[nH]c4ccc(C)cc34)c2c1` is reported as < 5.30 (KG-1; 48 h).
For `CCn1c2ccccc2c2cc(C3CC(c4cc5c(ccc6ccccc65)oc4=O)=NN3C(C)=O)ccc21` (stereo not drawn), the pIC50 was 4.09 (NRK-52E; MTT; 24 h).
For `O=C(O)c1ccc(C(c2c[nH]c3ccccc23)c2c[nH]c3ccccc23)cc1`, the pIC50 was < 4.70 (KG-1; 48 h).
With `COc1cc(-c2ncn(/C=C\C(=O)OC(C)C)n2)cc(C(F)(F)F)c1` the pIC50 was 6.78 (KG-1; 72 h).
`CCn1c2ccccc2c2cc(C3CC(c4cc5cccc(OC)c5oc4=O)=NN3c3ccccc3)ccc21` (stereo not drawn) gave a pIC50 of 4.15 (NRK-52E; MTT; 24 h).
With `CC1=C(O)C(=O)C=C2C1=CC=C1[C@@]2(C)CC[C@@]2(C)[C@@H]3C[C@](C)(C(=O)OCCCO)CC[C@]3(C)CC[C@]12C` the pIC50 was 6.24 (Bel-7402; MTT; 48 h).
With `CCn1c2ccccc2c2cc(C3CC(c4cc5cccc(OC)c5oc4=O)=NN3C(C)=O)ccc21` (stereo not drawn) the pIC50 was 4.01 (NRK-52E; MTT; 24 h).
The pIC50 of `CC(C)[C@H](N)C(=O)N1CCC[C@H]1B(O)O` is reported as 6.92 (KG-1; ATP luminescence; 48 h).
`C[C@@H](Oc1cc(-c2cnn(C3CCNCC3)c2)cnc1N)c1c(Cl)ccc(F)c1Cl` has a pIC50 of 6.26 (Rh18; 72 h).
With `Cn1cc(C(c2ccc(/C=C/C(=O)O)s2)c2cn(C)c3ccccc23)c2ccccc21` the pIC50 was < 4.70 (KG-1; 48 h).
With `COc1cc(Nc2nccc(-c3cnn4nc(OC)ccc34)n2)cc(C(F)(F)F)c1` the pIC50 was 6.07 (KG-1; ATP luminescence).
With `CC(=O)OCCOC(=O)[C@]1(C)CC[C@]2(C)CC[C@]3(C)C4=CC=C5C(=CC(=O)C(O)=C5C)[C@]4(C)CC[C@@]3(C)[C@@H]2C1` the pIC50 was 6.23 (Bel-7402; MTT; 48 h).
With `Cc1cc(Nc2ncc(Cl)c(Nc3ccccc3S(=O)(=O)C(C)C)n2)c(OC(C)C)cc1C1CCNCC1` the pIC50 was 5.63 (Rh18; 72 h).
With `N[C@@H](CC(=O)N1CCN(C(c2ccc(F)cc2)c2ccc(F)cc2)CC1)C(=O)N1Cc2ccccc2C1` the pIC50 was 5.03 (KG-1; ATP luminescence; 48 h).
For `CC1=C(O)C(=O)C=C2C1=CC=C1[C@@]2(C)CC[C@@]2(C)[C@@H]3C[C@](C)(C(=O)OCCCCCCCCO)CC[C@]3(C)CC[C@]12C`, the pIC50 was 5.94 (Bel-7402; MTT; 48 h).
For `CCn1c2ccccc2c2cc(C3CC(c4cc5c(ccc6ccccc65)oc4=O)=NN3c3ccccc3)ccc21` (stereo not drawn), the pIC50 was 3.91 (NRK-52E; MTT; 24 h).
